Drawing on ChEMBL document CHEMBL1149125, “Synthesis and biological evaluation in human monocyte-derived macrophages of N-(N-acetyl-L-cysteinyl)-S-acetylcysteamine analogues with potent antioxidant and anti-HIV activities” (2004), this text covers ED70, ED90 and EC50 for six compounds.

SMILES strings stand for the structures.

The test can be described thus: Effective dose against human immuno deficiency virus-1/Ba-L in vitro in human monocyte-derived macrophages (MDM) cells. Conditions: for EC50: read-out: ED50 (the source's name). The format is functional. Summed up:
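Primary human monocytes (elutriated, ≥95% pure) differentiated 7 days into MDM in DMEM/10% heat-inactivated FCS; 1 million cells pretreated 1 h with a range of concentrations, then infected with HIV-1/BaL (10 000 TCID50, moi 0.01) for 24 h at 37 °C, washed, refed; medium and drug renewed twice weekly. Supernatant RT activity summed as cumulative RT; ED50/70/90 by Chou software; triplicate, two donors.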

For the compound `CC(=O)N[C@@H](CSC(=O)c1ccccc1)C(=O)NCCSC(=O)C(C)C`, the ED70 was determined as 205 µM, the ED90 was 285 µM and the EC50 amounted to 165 µM.

On to `CC(=O)N[C@@H](CS)C(=O)NCCSC(=O)C(C)C`, for which the ED70 worked out at 175 µM, the ED90 amounted to 380 µM and the EC50 worked out at 110 µM.

Turning to `CC(=O)N[C@@H](CS)C(=O)NCCSC(C)=O`, the ED70 was 80 µM, the ED90 came out at 195 µM and the EC50 came to 45 µM.

For the compound `CC(=O)N[C@@H](CSC(C)=O)C(=O)NCCSC(=O)C(C)C`, the ED70 is 55 µM, the ED90 was 80 µM and the EC50 worked out at 45 µM.

Take `CC(=O)N[C@@H](CS)C(=O)NCCSC(=O)C(C)(C)C`: the ED70 was 185 µM, the ED90 worked out at 270 µM and the EC50 is 145 µM.

Take `CC(=O)N[C@@H](CS)C(=O)NCCS`: the ED70 was 75 µM, the ED90 came out at 200 µM and the EC50 is 40 µM.
